PMC11421684 (Food and chemical toxicology : an international journal …, 2014)
Read-outs that look alike come from different tables or passages of the source.

Assays:
[1] = pregnant rats, ref Jingbin et al. (2010), cited from earlier work
kidney = assay: Kidney wet-mount analysis for renal crystals; type: in vivo, rat
How it was run: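 After 10 days of gavage at 1000 mg/kg BW/day, a thin fresh renal slice spanning cortex and medulla was weighed. It was compressed between two slides with a coverslip and examined fresh by light microscopy. Crystals were ranked on a subjective 0–5 scale; some views used polarised light.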

ABCG2 = conditions: MDCK cells; ref Partanen et al. (2012); cited from earlier work
[2] = Serum triazine analysis by LC-MS/MS; type: in vivo; conditions: pregnant female rats, individual rat; label = dose group; LOD 0.4 μg/mL
How it was run: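 Serum was collected from each rat after 10 daily gavages of 1000 mg/kg BW/day test compound or vehicle. Melamine and cyanuric acid were quantified by a previously published LC-MS/MS method, validated with pre-spiked serum samples at several fortification levels. Natural-log serum concentrations were compared between pregnant and non-pregnant rats by two-sided t-test (p ≤ 0.05).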

fetuses = assay: Fetal data; type: in vivo, rat; conditions: dams, 1000 mg/kg BW/day, GD20
How it was run: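 Dams were dosed by gavage (1000 mg/kg BW/day or 1% CMC-Na vehicle) for 10 days from GD10. At GD20 necropsy, the gravid uterus was removed whole and weighed. Each viable fetus was recorded for uterine position, sex, weight, crown-rump length and external abnormalities. Runts were defined as below 70% of the control litter average weight by gender.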

kidney and bladder = assay: Histopathology of kidney and bladder; type: in vivo, rat
rats = assay: Clinical observations and survival; type: in vivo, rat; conditions: 1000 mg/kg BW/day
How it was run: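 Female rats, time-pregnant or non-pregnant, were weight-stratified and randomised from GD10. They were gavaged each morning for 10 days with 1% CMC-Na vehicle or 1000 mg/kg BW/day test compound at 1 mL/100 g (n = 11/group; pregnant high-triazine group n = 13). Observations were made at least twice on day 1, then at least daily, covering skin, fur, eyes, mucosa, autonomic/CNS signs and behaviour. Animals removed early were counted as deaths.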

pregnant rats [3] = assay: Reproductive indices at necropsy; type: in vivo, rat; conditions: dams
How it was run: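 Time-pregnant rats were gavaged daily for 10 days from GD10 with 1% CMC-Na or 1000 mg/kg BW/day test compound. At necropsy the gravid uterus was removed whole and weighed, and corpora lutea, implants, and early and late deaths were recorded. Groups were compared against both control and the other triazine group.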

[4] = Body weight and organ weights standardized to body weight; type: in vivo, rat; conditions: 1000 mg/kg BW/day; for Paired kidney weight standardized to body weight (% ± SEM): group mean
[5] = Weight gains, feed and water consumption of gavaged rats; type: in vivo, rat
How it was run: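 Rats were housed singly at 18–26 °C, 40–70% RH and 12 h light/dark, with feed and water ad libitum. They were gavaged for 10 days from GD10 with vehicle (1% CMC-Na) or 1000 mg/kg BW/day test compound. Fluid intake was measured every 3 days and feed every 7 days. For dams, adjusted gain = GD20 body weight minus gravid uterus weight and GD10 weight.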

[6] = oral, female rats; ref Jacob et al., 2012; cited from earlier work
[7] = Amniotic fluid triazine analysis by LC-MS/MS; type: in vivo, rat; conditions: pregnant female rats, pooled by dam; label = dose group; LOD 0.4 μg/mL
How it was run: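 Amniotic fluid came from GD20 dams gavaged for 10 days with vehicle or 1000 mg/kg BW/day test compound. Melamine and cyanuric acid were measured by a previously published LC-MS/MS method, validated with pre-spiked amniotic fluid. Serum-to-amniotic fluid Pearson correlations were run only on rats with both samples (p ≤ 0.05).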

ABCB1 = conditions: MDCK cells; ref Partanen et al. (2012); cited from earlier work
pregnant rats [8] = conditions: F344 rats, MEL in feed; ref Melnick et al. (1984); cited from earlier work
[9] = Serum chemistry, renal function; type: in vivo, rat; conditions: for Blood urea nitrogen (mean ± SEM) / Creatinine (mean ± SEM) / Uric acid (mean ± SEM): serum
How it was run: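 Serum was taken from pregnant and non-pregnant rats after 10 days of gavage with vehicle or 1000 mg/kg BW/day test compound. Samples were brought to room temperature. BUN, creatinine and uric acid were measured on a benchtop veterinary chemistry analyser. Results were compared with control and the other treated group.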

ABCC2 = conditions: MDCK cells; ref Partanen et al. (2012); cited from earlier work
[10] = Formalin, ethanol and freezing effects on renal crystals; parameters: species or system rat
How it was run: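 Fresh kidney wet-mounts with crystal rank 4–5 were flooded with 10% neutral buffered formalin and photographed repeatedly. Times were 0, 1, 2, 3 and 24 h for melamine-exposed kidney and 0, 10, 20, 30 min and 1 h for cyanuric acid-exposed kidney. Sections in 100% ethanol were checked daily for up to 6 days. Frozen tissue, either freeze–thawed or held at −70 °C, was cut into 6 μm cryosections, unstained or unfixed H&E.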

[11] = kidney, H&E, pregnant and non-pregnant
[12] = 1000 mg/kg BW/day, necropsy GD20
[13] = not pregnant rats, 1000 mg/kg BW/day
[14] = pregnant rats, 1000 mg/kg BW/day

SMILES: Nc1nc(N)nc(N)n1 [MEL, melamine]
- Detection of melamine in amniotic fluid ([1]; 40 mg/kg BW GD13 to GD20): did not detect
- Detection of melamine in amniotic fluid ([1]; 400 mg/kg BW): detected
- Amniotic fluid concentration as percent of maternal serum [1]: approximately 17%
- Number of rats with non-pigmented pyramidal uroliths adjacent to the papilla (kidney; 1000 mg/kg BW/day): 4
- Treated rats that developed renal crystals (percent) (kidney; pregnant and non-pregnant combined, MEL n = 24, CYA n = 22, wet-mount): 96%
- Number of treated rats that developed renal crystals (kidney; pregnant and non-pregnant combined, MEL of 24, CYA of 22, wet-mount): 23
- Substrate for ABC transporter ABCG2 (ABCG2): not a substrate
- CYA concentration, Serum [2]: <LOD
- Average crown rump length (mean cm ± SEM) (fetuses): 3.62 ± 0.23^^ cm
- Average fetal body weight (g ± SEM) (fetuses): 2.85 ± 0.48^^ g
- Litter size (mean ± SEM) (fetuses): 5.5 ± 2.0^^
- Number of rats with epithelial necrosis in the bladder (kidney and bladder; MEL: pregnant rats, minimal to marked, CYA: 1 pregnant, 2 non-pregnant, mild): 3
- Rats with tubular dilation (kidney and bladder; [11]): 92%
- Rats with tubular necrosis (kidney and bladder; [11]): 100%
- Animals removed from the study early (rats; non-pregnant rats (n = 11)): 1
- Maternal health during 10 day dosing period (rats; pregnant and non-pregnant rats): lost condition
- Animals removed from the study early (rats; pregnant rats (n = 13)): 7
- No. corpea lutea (mean ± SEM) (pregnant rats [3]; 1000 mg/kg BW/day gavage GD10-20, necropsy GD20): 15.1 ± 0.4
- Early and late deaths (mean% of implants ± SEM) (pregnant rats [3]; [12]): 60.3 ± 14.2^^ % of implants
- Early deaths (mean% of implants ± SEM) (pregnant rats [3]; [12]): 28.8 ± 12.5^@ % of implants
- Implant efficiency (mean% ± SEM) (pregnant rats [3]; [12]): 88.0 ± 3.6%
- Late deaths (mean% of implants ± SEM) (pregnant rats [3]; [12]): 31.6 ± 13.1 % of implants
- No. fetuses alive (mean ± SEM) (pregnant rats [3]; [12]): 5.5 ± 2.0
- No. implants (mean ± SEM) (pregnant rats [3]; [12]): 13.3 ± 0.6
- Percent alive both genders (mean% ± SEM) (pregnant rats [3]; [12]): 39.7 ± 14.2%
- Percent live females (mean% ± SEM) (pregnant rats [3]; [12]): 40.7 ± 3.8%
- GD20 Body weight (g ± SEM) ([4]; not pregnant rats): 211.3 ± 6.3 g
- Heart weight standardized to body weight (% ± SEM) ([4]; not pregnant rats): 0.43 ± 0.02 %
- Left kidney weight standardized to body weight (% ± SEM) ([4]; not pregnant rats): 0.65 ± 0.06%
- Liver weight standardized to body weight (% ± SEM) ([4]; not pregnant rats): 3.70 ± 0.14%
- Right kidney weight standardized to body weight (% ± SEM) ([4]; not pregnant rats): 0.68 ± 0.08^^ %
- Spleen weight standardized to body weight (% ± SEM) ([4]; not pregnant rats): 0.26 ± 0.02%
- Paired kidney weight standardized to body weight (% ± SEM) ([4]; not pregnant rats): 1.33 ± 0.13^^ %
- GD20 Body weight (g ± SEM) ([4]; pregnant rats): 247.6 ± 11.5 g
- Heart weight standardized to body weight (% ± SEM) ([4]; pregnant rats): 0.37 ± 0.03^^ %
- Left kidney weight standardized to body weight (% ± SEM) ([4]; pregnant rats): 0.52 ± 0.05%
- Liver weight standardized to body weight (% ± SEM) ([4]; pregnant rats): 3.64 ± 0.08%
- Right kidney weight standardized to body weight (% ± SEM) ([4]; pregnant rats): 0.56 ± 0.05^^ %
- Spleen weight standardized to body weight (% ± SEM) ([4]; pregnant rats): 0.16 ± 0.03%
- Paired kidney weight standardized to body weight (% ± SEM) ([4]; pregnant rats): 1.09 ± 0.10^^ %
- Total feed consumption (g ± SEM) [5, 13]: 112.3 ± 9.2^^ g
- Total water consumption (g ± SEM) [5, 13]: 295.1 ± 21.9 g
- Total bw gain (g ± SEM) ([5]; not pregnant rats, 1000 mg/kg BW/day gavage 10 days, brackets indicate negative): (9.1) ± 6.5^^ g
- Total feed consumption (g ± SEM) [5, 14]: 122.2 ± 11.0^^ g
- Total water consumption (g ± SEM) [5, 14]: 391.8 ± 43.6 g
- Total bw gain (g ± SEM) ([5]; pregnant rats, 1000 mg/kg BW/day gavage GD10-20): 5.7 ± 14.9^^ g
- Adjusted weight gain (g ± SEM) ([5]; pregnant rats, GD20 body weight minus gravid uterus weight and GD10 weight, brackets indicate negative, 1000 mg/kg BW/day): (32.0) ± 14.6^^ g
- Area under the curve (AUC) [6]: 1992 ng·h/mL
- Half-life [6]: 1.92 h
- CYA concentration, Amniotic Fluid [7]: <LOD
- Substrate for ABC transporter ABCB1 (ABCB1): not a substrate
- Microscopically-observed pathology in the ovaries or uteri (pregnant rats [8]): did not report any microscopically-observed pathology
- Effect on uric acid serum levels versus control rats ([9]; 1000 mg/kg BW/day): did not appear to have an effect
- Blood urea nitrogen (mean ± SEM) [9, 13]: 62.45 ± 17.32^^ mg/dL
- Creatinine (mean ± SEM) [9, 13]: 1.28 ± 0.27^^ mg/dL
- Uric acid (mean ± SEM) [9, 13]: 4.18 ± 0.29 mg/dL
- Mean creatinine of all treated rats ([9]; pregnant and non-pregnant pooled): 1.4 mg/dL
- Mean BUN of all treated rats ([9]; pregnant and non-pregnant pooled, all but one had crystals): 69 mg/dL
- BUN and creatinine levels, elevation over control and CYA group levels ([9]; pregnant and non-pregnant rats): 2–4 times
- Blood urea nitrogen (mean ± SEM) [9, 14]: 78.25 ± 18.41^^ mg/dL
- Creatinine (mean ± SEM) [9, 14]: 1.45 ± 0.22^^ mg/dL
- Uric acid (mean ± SEM) [9, 14]: 3.45 ± 0.12 mg/dL
- Substrate for ABC transporter ABCC2 (ABCC2): not a substrate
- Stability of crystals to freeze–thaw cycles ([10]; frozen kidney tissue, CYA stable if held at −70 °C): able to withstand freeze–thaw cycles
- Period over which crystals progressively dissolve in 100% ethanol ([10]; kidney wet-mount sections): 6 days
- Time within which crystal presence was greatly reduced in formalin ([10]; kidney wet-mount sections): ≤ 2 h
